Sampled rows, rich in hits. Any-hit rate of the full collection: about 1.8%.
STEP inh: STEP (human) phosphatase inhibition; 0.25% of 360,000 active; P54829; inhibition, % at 20 µM; recombinant STEP, OMFP fluorogenic substrate, fluorescence; AID 588621;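 active = inhibition at 20 µM, scaled per plate between control wells, above about 37%, limit read from the data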;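 also: 0% = DMSO with enzyme and substrate and 100% = substrate only without enzyme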
Target sequence (P54829 whole entry, looked up): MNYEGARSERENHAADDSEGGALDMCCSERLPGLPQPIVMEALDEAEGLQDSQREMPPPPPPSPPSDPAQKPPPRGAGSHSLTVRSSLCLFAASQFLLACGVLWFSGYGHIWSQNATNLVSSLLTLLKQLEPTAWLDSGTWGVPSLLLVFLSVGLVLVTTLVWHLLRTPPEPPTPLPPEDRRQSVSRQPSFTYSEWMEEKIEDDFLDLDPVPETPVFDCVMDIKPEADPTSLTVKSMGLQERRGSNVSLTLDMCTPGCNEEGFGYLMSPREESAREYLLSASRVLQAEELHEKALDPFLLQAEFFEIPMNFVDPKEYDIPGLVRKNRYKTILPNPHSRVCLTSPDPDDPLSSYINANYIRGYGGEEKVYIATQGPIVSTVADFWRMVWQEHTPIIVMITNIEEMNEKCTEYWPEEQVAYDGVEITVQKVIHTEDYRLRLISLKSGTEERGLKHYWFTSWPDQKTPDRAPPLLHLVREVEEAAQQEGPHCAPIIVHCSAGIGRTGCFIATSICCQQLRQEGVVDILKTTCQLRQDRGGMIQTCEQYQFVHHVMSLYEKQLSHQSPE
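Assay system: isolated STEP enzyme. Buffer or medium: pH 6.0 Bis-Tris with DTT and Tween 20. Also added: fluorogenic phosphatase substrate OMFP at 25 µM final. Dosing: 20 µM, 1% DMSO. Timing: 20 min reaction, room temperature, in the dark. Measured by: fluorescence intensity, excitation 480 nm, emission 540 nm. Evaluation: normalized % inhibition.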
DNMT1 block: inhibitors of human DNMT1 | P26358 | DNMT1 molecular beacon, Hinp1I cleavage, fluorescence | inhibition (reported as % activation of signal), % at 10 µM | 0.83% of 360,000 active; in the data active = inhibition above about 50%
LMPTP block: blocks human LMPTP phosphatase; recombinant LMPTP-A, OMFP fluorogenic substrate, fluorescence intensity; AID 651560; inhibition, % at 20 µM; 0.22% of 360,000 active;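 active = compounds that cut the enzyme signal by at least half of the control window in the single-dose screen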;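 also: plate controls were DMSO wells with enzyme plus substrate for no effect and substrate without enzyme for full effect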
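Test system: LMPTP-A phosphatase enzyme. Amount: LMPTP-A at 0.625 nM final in the reaction. Reagent: OMFP substrate, 400 µM final. Times: 50 min at room temperature. Signal: endpoint fluorescence intensity from OMFP dephosphorylation. Read-out basis: % inhibition. Benchmarks: no-enzyme and uninhibited controls.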
Scp1 inh: Scp-1 (human) phosphatase inhibition; Recombinant Scp1, phosphopeptide, malachite green phosphate absorbance; Q9GZU7; inhibition, % at 20 µM; 0.88% of 340,000 active; AID 493091;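 active = inhibition above about 50% at 20 µM, limit read from the data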;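 also: plate controls were DMSO wells with enzyme for no effect and wells lacking enzyme for full effect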
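Incubation: 45 min enzyme reaction at room temperature / System: truncated SCP-1 phosphatase (76-261aa) / Reagent: Phospho 17-mer peptide substrate / Buffer or medium: Acidic Tris acetate buffer with magnesium and detergent / Signal: absorbance at 630 nm / Doses: one concentration, 20 µM, with 1.0% DMSO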
SUMO1 PPI mod: alters human SUMO1 binding to SIM partners; inhibition, % at 20 µM; P63165; SUMO1 binding to a labelled peptide, TR-FRET, 1 h; AID 602429; 0.33% of 360,000 active; in the data active = inhibition above about 37%
HKDC1 inhibitor: blocks human hexokinase HKDC1 activity; 0.16% of 340,000 active; recombinant HKDC1, G6PDH/diaphorase resazurin coupled fluorescence; inhibition, % at 20 µM; Q2TB90; AID 493160;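 active = inhibition above about 35% when tested at 20 µM, limit read from the data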;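 also: plate controls were DMSO wells with enzyme for no effect and DMSO wells lacking enzyme for full effect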
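Test system: Recombinant HKDC1 (HK5) hexokinase enzyme, produced in-house | Input: HKDC1 at 5 µg/mL | Buffer or medium: Tris pH 8.0 buffer with MgCl2, Tween-20, BSA, BME | Schedule: 90 min reaction incubation at room temperature, dark | Technique: Resazurin-to-resorufin fluorescence via G6PDH and diaphorase coupling, 525/613 nm | Controls: DMSO wells with and without enzyme mix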
DNMT1 interf DR: beacon fluorescence artifact, dose response counter-screen. shares compounds with DNMT1 block. AID 602382. IC50, µM. 200 tested, under 10 active. molecular beacon fluorescence, spectral interference counter-screen; call rule not given here
DNMT1 confirm: DNMT1 inhibition confirmation, single concentration; DNMT1 molecular beacon HinP1I cleavage, fluorescence; shares compounds with DNMT1 block; 8% of 2,300 active; inhibition, % at 10 µM;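 active = average inhibition of at least 30% in the single-concentration confirmation test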
Beacon interf: beacon fluorescence artifact counter-screen | DNMT1 molecular beacon spectral interference counterscreen, fluorescence 485/520 | activation (fluorescence interference), % at 10 µM | AID 602387 | 1% of 2,300 active | shares compounds with DNMT1 block;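 active = activation of at least 30% at 10 µM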;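 also: DNMT1 catalytic domain with a HinP1I cleavage step and a FAM/dabcyl DNA beacon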
The depositor's hits bear a star; . = no result given.

SMILES | STEP inh | DNMT1 block | LMPTP block | Scp1 inh | SUMO1 PPI mod | HKDC1 inhibitor | DNMT1 confirm | Beacon interf | others
COC(=O)c1ccc(CSc2nc3scc(-c4cccs4)c3c(=O)[nH]2)o1 | 4 | 80* | 2 | -5 | 14 | 2 | 7 | 1
Cc1ccc(-n2nc3c(c2NC(=O)c2ccc(Br)o2)CSC3)c(C)c1 | 5 | 53* | 0 | -8 | 8 | -3 | 14 | -5
CC1(c2ccccc2)NC(=O)N(CC(=O)N2CCN(S(=O)(=O)c3cccc([N+](=O)[O-])c3)CC2)C1=O (stereo not drawn) | -1 | 0 | 0 | -1 | -20 | -4 | . | .
Cc1ccc(C)c(N2CCN(C(=O)Cn3c(=O)oc4cc(S(=O)(=O)N5CCCC5)ccc43)CC2)c1 | 0 | -6 | 1 | 1 | 2 | 2 | . | .
COc1ccc(-n2c(C)c3c(OC)cccc(=O)c3c2C)cc1 | 1 | -12 | 4 | -8 | -13 | 0 | . | .
COc1cc(F)c(C(=O)NC(C)(C)CO)cc1OC | 2 | 4 | -1 | -7 | 2 | -5 | . | .
C/C(=N\NC(=O)c1ccc(NS(=O)(=O)c2cccs2)cc1)c1ccc(C(C)(C)C)cc1 | -2 | 4 | 0 | -1 | 5 | 12 | . | .
COc1ccccc1OCCCCN1CCN(C(c2ccccc2)c2ccccc2)CC1 | 0 | -9 | 2 | -2 | -1 | -4 | . | .
O=C(Nc1ccc(N2CCCC2)cc1)c1ccccc1F | 2 | 72* | 43 | -4 | -1 | -7 | 4 | 10
COCCCNC(=O)c1cc(S(=O)(=O)N2CCOCC2)ccc1SCc1cccc(OC)c1OC | -1 | 1 | 0 | -4 | -2 | -7 | . | .
CSc1ccc(/C=C/C(=O)OCC(=O)NC2CCCCCC2)cc1 | -2 | 65* | 0 | . | -9 | . | 1 | 6
CC(C)c1onc(C(=O)NCCc2ccccc2)c1[N+](=O)[O-] | 0 | -2 | -1 | -4 | -6 | -7 | . | .
O=C(N/N=C/c1ccc([N+](=O)[O-])o1)c1cc2c(ccc3ccccc32)o1 | 95* | 85* | 79* | 94* | 2 | 12 | 8 | -9
Cc1c(Cl)cccc1NC(=O)Cn1c(CCC(=O)O)ccc1-c1ccccc1 | 1 | -2 | 2 | -13 | 2 | -3 | . | .
O=C(Nc1ccc(N2CCCC2)cc1)c1ccc([N+](=O)[O-])cc1Cl | 1 | 74* | 36 | 1 | -10 | -7 | 1 | -2
Cc1ccc(C)c(N(CC(=O)N/N=C/c2ccc(-c3ccc([N+](=O)[O-])cc3)o2)S(=O)(=O)c2ccccc2)c1 | 4 | 1 | 3 | -4 | -11 | 6 | . | .
O=C(O)C1Oc2cc3ccccc3cc2O1 | 16 | 55* | 23 | 50 | 4 | 3 | 5 | 4
Cc1ccc2cc3c(N)c4c(C)ccc(C)c4nc3nc2c1 | -7 | 72* | 5 | -7 | -13 | 7 | 25 | -8 | DNMT1 interf DR=>99
Cc1ccc(-n2c(SCC(=O)c3c(N)n(C4CC4)c(=O)[nH]c3=O)nnc2N2CCOCC2)cc1 | 0 | -1 | -1 | -9 | -1 | -3 | . | .
Cc1nn(C(C)C(=O)NCCN2CCCCCC2)c(=O)c2nn(-c3ccccc3)c(C)c12 (stereo not drawn) | -2 | -4 | 10 | -2 | -7 | -2 | . | .
Clc1cccc(Cc2c(-c3ccco3)nc3ccc(Br)cn23)c1 | 0 | 68* | 13 | . | 5 | . | 19 | 2
